Experiments:
[1] = test system: Ovis aries; experiment: Percent reduction in Trichuris eggs per gram, after treatment with 450 mg/kg dose of compound perorally in sheep; type: functional, Egg; conditions: route oral
Outline: (§1)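 Naturally parasitized lambs, dosed orally either with a suspension by stomach tube or with finely ground compound in gelatin capsules by balling gun. Activity was scored by the clinical test method, meaning a significant fall in helminth egg counts after treatment.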

[2] = test system: Ovis aries; experiment: Percent reduction in Haemonchus eggs per gram, after treatment with 450 mg/kg dose of compound perorally in sheep; type: functional, Egg; conditions: route oral
Outline: (§2)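 Naturally parasitized lambs were dosed orally at the stated mg/kg. Dosing was either as a suspension of finely ground compound by stomach tube, or as ground compound weighed into gelatin capsules and given by balling gun. Activity was scored by the clinical test method: the decrease in posttreatment helminth eggs per gram.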

[3] = test system: Ovis aries; experiment: Percent reduction in Trichuris eggs per gram, after treatment with 325 mg/kg dose of compound perorally in sheep; type: functional, Egg; conditions: route oral
[4] = test system: Ovis aries; experiment: Percent reduction in Strongyloides eggs per gram, after treatment with 250 mg/kg dose of compound perorally in sheep; type: functional, Egg; conditions: route oral; outline: as §1
[5] = test system: Ovis aries; experiment: Percent reduction in Trichostrongylus eggs per gram, after treatment with 325 mg/kg dose of compound perorally in sheep; type: functional, Egg; conditions: route oral
[6] = test system: Ovis aries; experiment: Percent reduction in Nematodirus eggs per gram, after treatment with 250 mg/kg dose of compound perorally in sheep; type: functional, Egg; conditions: route oral; outline: as §2
[7] = test system: Ovis aries; experiment: Percent reduction in Trichostrongylus eggs per gram, after treatment with 400 mg/kg dose of compound perorally in sheep; type: functional, Egg; conditions: route oral; outline: as §1
[8] = organism: Mus musculus; experiment: Percent clearance of Nematospiroides dubius from mouse after oral treatment of 1.87 mg/mouse/day; type: functional
Outline: (§3)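 Mice naturally carrying Syphacia obvelata were experimentally infected with Nematospiroides dubius and Hymenolepis nana, then grouped after a 2-week prepatency. Finely ground compound was suspended in aqueous 0.10% carboxymethylcellulose, 0.04% polysorbate 80 and 0.0042% polyparaben, and 0.1 mL was given orally by cannula once daily for 4 days to five mice. Necropsy followed 2 days later, scoring presence or absence of each parasite. Control clearance was subtracted from the treated clearance.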

[9] = test system: Ovis aries; experiment: Percent reduction in Ostertagia eggs per gram, after treatment with 250 mg/kg dose of compound perorally in sheep; type: functional, Egg; conditions: route oral; outline: as §1
[10] = test system: Ovis aries; experiment: Percent reduction in Oesophagostomum eggs per gram, after treatment with 250 mg/kg dose of compound perorally in sheep; type: functional, Egg; conditions: route oral; outline: as §2
[11] = test system: Ovis aries; experiment: Percent reduction in Cooperia eggs per gram, after treatment with 400 mg/kg dose of compound perorally in sheep; type: functional, Egg; conditions: route oral
Outline: (§4)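 Naturally parasitized lambs received compound orally, either as the aqueous suspension by stomach tube or as finely ground powder in gelatin capsules by balling gun. Activity was judged by the clinical test method, as a significant decrease in posttreatment helminth egg counts.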

[12] = organism: Canis familiaris; experiment: Percent reduction in Ancylostoma eggs per gram, after oral treatment of 175 mg/dog dose of compound in a single treatment; type: functional, Canis lupus familiaris, Egg
Outline: (§5)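 Dogs naturally infected with Toxascaris leonina were experimentally infected with mixed Ancylostoma caninum and Uncinaria stenocephala larvae. Finely ground compound was given orally in gelatin capsules. Fecal egg counts were taken three times before and three times after treatment, and activity was taken as the fall in egg counts.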

[13] = test system: Ovis aries; experiment: Percent reduction in Haemonchus eggs per gram, after treatment with 250 mg/kg dose of compound perorally in sheep; type: functional, Egg; conditions: route oral; outline: as §2
[14] = test system: Ovis aries; experiment: Percent reduction in Trichuris eggs per gram, after treatment with 400 mg/kg dose of compound perorally in sheep; type: functional, Egg; conditions: route oral; outline: as §1
[15] = test system: Ovis aries; experiment: Percent reduction in Ostertagia eggs per gram, after treatment with 400 mg/kg dose of compound perorally in sheep; type: functional, Egg; conditions: route oral; outline: as §1
[16] = test system: Ovis aries; experiment: Percent reduction in Strongyloides eggs per gram, after treatment with 325 mg/kg dose of compound perorally in sheep; type: functional, Egg; conditions: route oral; outline: as §1
[17] = test system: Ovis aries; experiment: Percent reduction in Haemonchus eggs per gram, after treatment with 400 mg/kg dose of compound perorally in sheep; type: functional, Egg; conditions: route oral; outline: as §2
[18] = test system: Ovis aries; experiment: Percent reduction in Moniezia eggs per gram, after treatment with 400 mg/kg dose of compound perorally in sheep; type: functional, Egg; conditions: route oral; outline: as §2
[19] = test system: Ovis aries; experiment: Percent reduction in Haemonchus eggs per gram, after treatment with 325 mg/kg dose of compound perorally in sheep; type: functional, Egg; conditions: route oral; outline: as §2
[20] = test system: Ovis aries; experiment: Percent reduction in Trichuris eggs per gram, after treatment with 250 mg/kg dose of compound perorally in sheep; type: functional, Egg; conditions: route oral; outline: as §1
[21] = organism: Canis familiaris; experiment: Percent reduction in Toxascaris eggs per gram, after treatment with 200 mg/dog dose of compound in a single treatment; type: functional, Canis lupus familiaris, Egg
Outline: (§6)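 Dogs naturally infected with Toxascaris leonina were experimentally infected with mixed Ancylostoma caninum and Uncinaria stenocephala larvae. Finely ground compound was given orally in gelatin capsules. Three egg count determinations were made before and three after treatment in each experiment.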

[22] = organism: Canis familiaris; experiment: Percent reduction in Uncinaria eggs per gram, after oral treatment of 175 mg/dog dose of compound in a single treatment; type: functional, Canis lupus familiaris, Egg
[23] = test system: Ovis aries; experiment: Percent reduction in Trichostrongylus eggs per gram, after treatment with 450 mg/kg dose of compound perorally in sheep; type: functional, Egg; conditions: route oral; outline: as §1
[24] = test system: Ovis aries; experiment: Percent reduction in Nematodirus eggs per gram, after treatment with 450 mg/kg dose of compound perorally in sheep; type: functional, Egg; conditions: route oral; outline: as §2
[25] = test system: Ovis aries; experiment: Percent reduction in Ostertagia eggs per gram, after treatment with 325 mg/kg dose of compound perorally in sheep; type: functional, Egg; conditions: route oral; outline: as §1
[26] = organism: Mus musculus; experiment: Percent clearance of Syphacaia obvelata from mouse after oral treatment of 1.87 mg/mouse/day; type: functional; outline: as §3
[27] = test system: Ovis aries; experiment: Percent reduction in Oesophagostomum eggs per gram, after treatment with 450 mg/kg dose of compound perorally in sheep; type: functional, Egg; conditions: route oral; outline: as §2
[28] = test system: Ovis aries; experiment: Percent reduction in Ostertagia eggs per gram, after treatment with 450 mg/kg dose of compound perorally in sheep; type: functional, Egg; conditions: route oral; outline: as §1
[29] = organism: Canis familiaris; experiment: Percent reduction in Uncinaria eggs per gram, after treatment with 200 mg/dog dose of compound in a single treatment; type: functional, Canis lupus familiaris, Egg; outline: as §6
[30] = test system: Ovis aries; experiment: Percent reduction in Trichostrongylus eggs per gram, after treatment with 250 mg/kg dose of compound perorally in sheep; type: functional, Egg; conditions: route oral
[31] = test system: Ovis aries; experiment: Percent reduction in Strongyloides eggs per gram, after treatment with 450 mg/kg dose of compound perorally in sheep; type: functional, Egg; conditions: route oral; outline: as §1
[32] = organism: Canis familiaris; experiment: Percent reduction in Ancylostoma eggs per gram, after treatment with 200 mg/dog dose of compound in a single treatment; type: functional, Canis lupus familiaris, Egg; outline: as §5
[33] = test system: Ovis aries; experiment: Percent reduction in Ostertagia eggs per gram, after treatment with 100 mg/kg dose of compound perorally in sheep; type: functional, Egg; conditions: route oral; outline: as §2
[34] = test system: Ovis aries; experiment: Percent reduction in Haemonchus eggs per gram, after treatment of 100 mg/kg dose of compound perorally in sheep; type: functional, Egg; conditions: route oral; outline: as §4
[35] = test system: Ovis aries; experiment: Percent reduction in Cooperia eggs per gram, after treatment with 100 mg/kg dose of compound perorally in sheep; type: functional, Egg; conditions: route oral; outline: as §4
[36] = test system: Ovis aries; experiment: Percent reduction in Oesophagostomum eggs per gram, after treatment with 100 mg/kg dose of compound perorally in sheep; type: functional, Egg; conditions: route oral; outline: as §2
[37] = test system: Ovis aries; experiment: Percent reduction in Trichuris eggs per gram, after treatment with 100 mg/kg dose of compound perorally in sheep; type: functional, Egg; conditions: route oral; outline: as §1
[38] = test system: Ovis aries; experiment: Percent reduction in Trichostrongylus eggs per gram, after treatment with 100 mg/kg dose of compound perorally in sheep; type: functional, Egg; conditions: route oral; outline: as §1
[39] = test system: Ovis aries; experiment: Percent reduction in Strongyloides eggs per gram, after treatment with 100 mg/kg dose of compound perorally in sheep; type: functional, Egg; conditions: route oral; outline: as §1
[40] = test system: Ovis aries; experiment: Percent reduction in Haemonchus eggs per gram, after treatment with 200 mg/kg dose of compound perorally in sheep; type: functional, Egg; conditions: dose 200 mg/kg; route oral; outline: as §2
[41] = organism: Canis familiaris; experiment: Percent reduction in Ancylostoma eggs per gram, after oral treatment of 20 mg/dog dose of compound in a single treatment; type: functional, Canis lupus familiaris, Egg; outline: as §5
[42] = organism: Canis familiaris; experiment: Percent reduction in Ancylostoma eggs per gram, after oral treatment of 25 mg/dog dose of compound in a single treatment; type: functional, Canis lupus familiaris, Egg; outline: as §5
[43] = test system: Ovis aries; experiment: Percent reduction in Haemonchus eggs per gram, after treatment with 100 mg/kg dose of compound perorally in sheep; type: functional, Egg; conditions: route oral; outline: as §4
[44] = organism: Canis familiaris; experiment: Percent reduction in Uncinaria eggs per gram, after oral treatment of 25 mg/dog dose of compound in a single treatment; type: functional, Canis lupus familiaris, Egg
[45] = organism: Mus musculus; experiment: Percent clearance of Hymenolepis nana from mouse after oral treatment of 1.5 mg/mouse/day; type: functional; outline: as §3
[46] = test system: Ovis aries; experiment: Percent reduction in Strongyloides eggs per gram, after treatment with 200 mg/kg dose of compound perorally
[47] = test system: Ovis aries; experiment: Percent reduction in Ostertagia eggs per gram, after treatment with 200 mg/kg dose of compound perorally in sheep; type: functional, Egg; conditions: route oral; outline: as §1
[48] = organism: Canis familiaris; experiment: Percent reduction in Uncinaria eggs per gram, after oral treatment of 20 mg/dog dose of compound in a triple treatment; type: functional, Canis lupus familiaris, Egg
[49] = test system: Ovis aries; experiment: Percent reduction in Oesophagostomum eggs per gram, after treatment with 200 mg/kg dose of compound perorally in sheep; type: functional, Egg; conditions: dose 200 mg/kg; route oral; outline: as §2
[50] = organism: Canis familiaris; experiment: Percent reduction in Ancylostoma eggs per gram, after oral treatment of 20 mg/dog dose of compound in a triple treatment; type: functional, Canis lupus familiaris, Egg; outline: as §5
[51] = organism: Canis familiaris; experiment: Percent reduction in Ancylostoma eggs per gram, after oral treatment of 10 mg/dog dose of compound in a double treatment; type: functional, Canis lupus familiaris, Egg; outline: as §5
[52] = organism: Mus musculus; experiment: Percent clearance of Syphacaia obvelata from mouse after oral treatment of 1.5 mg/mouse/day; type: functional; outline: as §3
[53] = test system: Ovis aries; experiment: Percent reduction in Trichostrongylus eggs per gram, after treatment with 200 mg/kg dose of compound perorally in sheep; type: functional, Egg; conditions: route oral; outline: as §1
[54] = organism: Canis familiaris; experiment: Percent reduction in Uncinaria eggs per gram, after oral treatment of 10 mg/dog dose of compound in a double treatment; type: functional, Canis lupus familiaris, Egg
[55] = test system: Ovis aries; experiment: Percent reduction in Trichostrongylus eggs per gram, after treatment with 150 mg/kg dose of compound intraperitoneally in sheep; conditions: route intraperitoneal
[56] = organism: Canis familiaris; experiment: Percent reduction in Uncinaria eggs per gram, after oral treatment of 20 mg/dog dose of compound in a single treatment; type: functional, Canis lupus familiaris, Egg

Cl/C(=N\Nc1c(Cl)cc(Cl)cc1Cl)c1ccccc1
Reduction [1]: 29%
Reduction [2]: 94%
Reduction [3]: 0%
Reduction [4]: 95%
Reduction [5]: 33%
Reduction [6]: 82%
Reduction [7]: 77%
Parasite_Clearance [8]: 80%
Reduction [9]: 100%
Reduction [10]: 95%
Reduction [11]: 100%
Reduction [12]: 31%
Reduction [13]: 98%
Reduction [14]: 14%
Reduction [15]: 100%
Reduction [16]: 79%
Reduction [17]: 85%
Reduction [18]: 100%
Reduction [19]: 99%
Reduction [20]: 63%
Reduction [21]: 67%
Reduction [22]: 26%
Reduction [23]: 100%
Reduction [24]: 63%
Reduction [25]: 98%
Parasite_Clearance [26]: 20%
Reduction [27]: 0%
Reduction [28]: 100%
Reduction [29]: 59%
Reduction [30]: 98%
Reduction [31]: 100%
Reduction [32]: 87%

Cl/C(=N\Nc1ccc(Cl)c(Cl)c1Cl)c1ccccc1
Reduction [33]: 0%
Reduction [34]: 0%
Reduction [35]: 89%
Reduction [36]: 0%
Reduction [37]: 0%
Reduction [38]: 0%
Reduction [39]: 95%

CCCCOc1ccc(/C(Cl)=N/Nc2ccccc2)cc1
Reduction [33]: 100%
Reduction [40]: 100%
Reduction [41]: 86%
Reduction [42]: 100%
Reduction [43]: 100%
Reduction [44]: 67%
Parasite_Clearance [45]: 100%
Reduction [46]: 100%
Reduction [47]: 100%
Reduction [48]: 100%
Reduction [36]: 100%
Reduction [49]: 100%
Reduction [37]: 100%
Reduction [50]: 0%
Reduction [38]: 100%
Reduction [51]: 92%
Reduction [39]: 32%
Parasite_Clearance [52]: 100%
Reduction [53]: 100%
Reduction [54]: 75%
Reduction [55]: 0%
Reduction [56]: 86%

Source: ChEMBL document CHEMBL1121917, “Structure--activity relationships in a broad-spectrum anthelmintic series. Acid chloride phenylhydrazones. 1. Aryl substitutions and chloride variations” (1981)
